Data set [1] in a line: Inhibition of apamin-sensitive SK channel.
The target in data set [2] is Small conductance calcium-activated potassium channel protein 3 (Homo sapiens, UniProt Q9UGI6). Briefly: Inhibition of SK3 expressed in CHO FlipIn cells by whole cell patch-clamp assay. The format is cell-based. Background: Patch clamp records ionic current or voltage across a cell membrane.
A short description of data set [3]: Inhibition of sigma 2 receptor at 10 uM.
For data set [4], the target named is Small conductance calcium-activated potassium channel protein 1 (Homo sapiens, UniProt Q92952). Description: Inhibition of SK1 expressed in CHO FlipIn cells by whole cell patch-clamp assay. The format is cell-based. The gist of the method:
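Whole-cell patch clamp on CHO FlipIn cells stably transfected with SK1, grown in Ham's F-12 with 10% calf serum, streptomycin/penicillin and hygromycin-B. Pipette solution (mM): KCl 130, EGTA 10, CaCl2 8.751, MgCl2 1.08, Hepes 10 ([…]), pH 7.2. K+ currents at −50 mV; percent inhibition at increasing concentrations, normalised to full block by 100 µM N-methyl-laudanosine.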

Data set [5] deals with Small conductance calcium-activated potassium channel protein 2 (Homo sapiens, UniProt Q9H2S1). Briefly: Inhibition of SK2 expressed in CHO FlipIn cells by whole cell patch-clamp assay. The format is cell-based.
Data set [6] is described as follows: Inhibition of L-type calcium channel at 10 uM.
A short description of data set [7]: Dissociation constant, pKa at pH 1.8 to 2.0. The format is physicochemical. The gist of the method:
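pKa by potentiometric titration on a Sirius PCA200 analyser; at least three aqueous solutions titrated; sample acidified to pH 1.8–2.0 with 0.5 M aqueous HCl, then titrated with 0.5 M aqueous KOH to pH 12.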

For data set [8], the target named is Histamine H3 receptor (Homo sapiens) (UniProt Q9Y5N1). Description: Inhibition of histamine H3 receptor at 10 uM.
The target in data set [9] is D(2) dopamine receptor (Homo sapiens) (UniProt P14416). Briefly: Inhibition of dopamine D2 receptor at 10 uM.
The nature of data set [10]: Inhibition of apamin-sensitive SK channel at 10 uM.
Data set [11] can be described thus: Lipophilicity, log P of the compound. Conditions: octanol/water. The format is physicochemical. Summed up:
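logP by potentiometric titration on a Sirius PCA200 analyser; at least three titrations at different phase volume ratios, mean logP reported; sample acidified to pH 1.8–2.0 with 0.5 M HCl, titrated with 0.5 M KOH to pH 12.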

For data set [12], the target named is T1, 5-hydroxytryptamine receptor 1A (Homo sapiens) (UniProt P08908).
T1 sequence (whole entry): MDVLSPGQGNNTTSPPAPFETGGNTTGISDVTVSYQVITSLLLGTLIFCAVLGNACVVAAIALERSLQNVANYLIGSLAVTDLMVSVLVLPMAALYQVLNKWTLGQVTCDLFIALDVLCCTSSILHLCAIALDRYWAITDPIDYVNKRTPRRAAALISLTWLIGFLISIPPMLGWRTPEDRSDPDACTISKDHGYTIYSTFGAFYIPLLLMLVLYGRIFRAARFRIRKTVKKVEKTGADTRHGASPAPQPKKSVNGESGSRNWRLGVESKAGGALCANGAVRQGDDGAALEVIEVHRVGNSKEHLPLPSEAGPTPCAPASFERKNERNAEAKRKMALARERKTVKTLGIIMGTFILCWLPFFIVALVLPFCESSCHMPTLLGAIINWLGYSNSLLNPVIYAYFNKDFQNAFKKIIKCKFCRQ
Briefly: Inhibition of 5HT1A receptor at 10 uM.

The values below come from ChEMBL document CHEMBL1145645, “Bis-tetrahydroisoquinoline derivatives: AG525E1, a new step in the search for non-quaternary non-peptidic small conductance Ca(2+)-activated K(+) channel blockers” (Bioorg Med Chem Lett, 2008).

The structures appear in SMILES notation.

Sequence of Small conductance calcium-activated potassium channel protein 3 (Q9UGI6 whole entry): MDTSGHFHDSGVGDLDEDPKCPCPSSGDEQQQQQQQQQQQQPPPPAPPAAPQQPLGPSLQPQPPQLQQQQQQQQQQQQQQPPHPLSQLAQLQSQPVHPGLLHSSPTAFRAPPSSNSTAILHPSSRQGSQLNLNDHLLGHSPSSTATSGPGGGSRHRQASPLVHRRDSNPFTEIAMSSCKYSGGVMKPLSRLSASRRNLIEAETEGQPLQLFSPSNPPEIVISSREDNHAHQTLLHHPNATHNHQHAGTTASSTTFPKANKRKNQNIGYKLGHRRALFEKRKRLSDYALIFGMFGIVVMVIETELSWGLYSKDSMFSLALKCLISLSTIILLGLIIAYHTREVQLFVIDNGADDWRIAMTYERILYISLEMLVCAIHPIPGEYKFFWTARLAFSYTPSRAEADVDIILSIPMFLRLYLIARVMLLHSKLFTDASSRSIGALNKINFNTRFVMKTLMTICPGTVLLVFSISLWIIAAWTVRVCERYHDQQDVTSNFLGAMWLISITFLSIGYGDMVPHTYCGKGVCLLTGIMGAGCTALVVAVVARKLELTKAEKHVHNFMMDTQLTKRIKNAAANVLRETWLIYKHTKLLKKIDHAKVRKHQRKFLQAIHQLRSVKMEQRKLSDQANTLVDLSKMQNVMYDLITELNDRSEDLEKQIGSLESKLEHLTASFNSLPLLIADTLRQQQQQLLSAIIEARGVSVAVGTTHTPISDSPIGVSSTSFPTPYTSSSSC
Sequence of Small conductance calcium-activated potassium channel protein 2 (Q9H2S1 whole entry): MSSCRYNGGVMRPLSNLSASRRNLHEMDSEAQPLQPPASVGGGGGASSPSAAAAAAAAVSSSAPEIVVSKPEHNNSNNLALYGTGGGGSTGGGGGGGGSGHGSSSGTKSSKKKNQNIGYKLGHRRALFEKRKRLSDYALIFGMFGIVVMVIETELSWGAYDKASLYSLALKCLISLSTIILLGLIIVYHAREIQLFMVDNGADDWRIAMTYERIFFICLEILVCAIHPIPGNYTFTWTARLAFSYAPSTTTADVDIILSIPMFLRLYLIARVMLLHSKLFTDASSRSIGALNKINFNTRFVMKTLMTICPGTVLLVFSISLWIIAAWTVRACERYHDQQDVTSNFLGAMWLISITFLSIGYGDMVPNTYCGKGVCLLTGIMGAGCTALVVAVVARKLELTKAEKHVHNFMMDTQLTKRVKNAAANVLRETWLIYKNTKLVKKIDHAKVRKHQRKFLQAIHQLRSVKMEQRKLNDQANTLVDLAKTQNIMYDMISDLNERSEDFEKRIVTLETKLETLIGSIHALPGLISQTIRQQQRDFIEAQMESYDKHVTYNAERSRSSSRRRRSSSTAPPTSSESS
Sequence of D(2) dopamine receptor (Homo sapiens) (P14416 whole entry): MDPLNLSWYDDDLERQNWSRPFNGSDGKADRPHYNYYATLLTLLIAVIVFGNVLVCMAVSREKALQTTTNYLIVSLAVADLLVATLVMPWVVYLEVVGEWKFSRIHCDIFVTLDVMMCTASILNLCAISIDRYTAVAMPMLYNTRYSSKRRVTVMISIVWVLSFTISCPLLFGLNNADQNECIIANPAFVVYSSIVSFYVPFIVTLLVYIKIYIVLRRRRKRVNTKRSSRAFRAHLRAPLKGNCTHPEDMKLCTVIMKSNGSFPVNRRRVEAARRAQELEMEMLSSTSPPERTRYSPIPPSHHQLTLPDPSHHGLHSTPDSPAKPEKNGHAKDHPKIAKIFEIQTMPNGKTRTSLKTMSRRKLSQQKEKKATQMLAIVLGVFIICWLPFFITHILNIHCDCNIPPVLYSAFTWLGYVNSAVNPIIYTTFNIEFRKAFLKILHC
Sequence of Small conductance calcium-activated potassium channel protein 1 (Q92952 whole entry): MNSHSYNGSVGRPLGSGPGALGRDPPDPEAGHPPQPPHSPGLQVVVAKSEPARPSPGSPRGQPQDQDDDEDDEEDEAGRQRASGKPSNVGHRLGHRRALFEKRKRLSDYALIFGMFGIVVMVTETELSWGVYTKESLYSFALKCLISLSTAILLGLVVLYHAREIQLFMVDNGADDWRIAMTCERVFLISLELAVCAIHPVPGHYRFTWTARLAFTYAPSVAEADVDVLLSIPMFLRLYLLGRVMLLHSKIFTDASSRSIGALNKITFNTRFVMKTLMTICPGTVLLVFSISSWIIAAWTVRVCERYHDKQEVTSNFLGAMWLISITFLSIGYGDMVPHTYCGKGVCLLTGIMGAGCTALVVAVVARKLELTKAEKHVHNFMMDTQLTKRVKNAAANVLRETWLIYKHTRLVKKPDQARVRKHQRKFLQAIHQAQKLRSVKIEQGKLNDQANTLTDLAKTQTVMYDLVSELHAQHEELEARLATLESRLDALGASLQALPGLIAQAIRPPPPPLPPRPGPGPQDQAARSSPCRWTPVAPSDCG
Sequence of Histamine H3 receptor (Homo sapiens) (Q9Y5N1 whole entry): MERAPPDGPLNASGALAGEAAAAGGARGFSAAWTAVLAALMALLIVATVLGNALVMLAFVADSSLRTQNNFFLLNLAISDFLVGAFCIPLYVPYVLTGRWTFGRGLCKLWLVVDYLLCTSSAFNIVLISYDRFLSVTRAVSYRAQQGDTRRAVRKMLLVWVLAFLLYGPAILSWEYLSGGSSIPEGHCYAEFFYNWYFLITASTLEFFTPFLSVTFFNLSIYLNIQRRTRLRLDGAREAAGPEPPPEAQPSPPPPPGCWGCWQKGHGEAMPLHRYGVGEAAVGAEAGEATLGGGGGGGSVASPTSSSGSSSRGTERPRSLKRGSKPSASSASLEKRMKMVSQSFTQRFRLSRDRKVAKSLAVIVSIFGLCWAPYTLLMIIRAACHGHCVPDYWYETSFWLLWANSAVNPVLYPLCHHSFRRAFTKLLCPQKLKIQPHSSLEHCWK

In turn, `Cc1cc(N)c2ccccc2[n+]1CCCCCCCCCC[n+]1c(C)cc(N)c2ccccc21` [DEQUALINIUM CHLORIDE] showed an inhibition constant Ki in [1] of 221 nM.

Regarding `COc1cc2c(cc1OC)[C@H](CCC[C@H]1c3cc(OC)c(OC)cc3CCN1C)N(C)CC2`, the IC50 in data set [2] amounted to 3000 nM; in [4] it was 3800 nM; in [5], 2600 nM. The inhibition in data set [3] was found to be 39%; in data set [6], 36%; in [8], 37%; in data set [9], 31%; in [10], 61%; in data set [12] it was 39%. Also, the affinity in [1] corresponds to a Ki of 293 nM. Moreover, in data set [7], the pKa is 8.1. For the same compound, the logP in data set [11] was 2.9.

Consider `COc1cc2c(cc1OC)[C@@H](CCC[C@@H]1c3cc(OC)c(OC)cc3CCN1C)N(C)CC2`, for which, in [1], affinity was put at a Ki of 1880 nM. This counts as single-digit micromolar.

Compound `COc1cc2c(cc1OC)[C@@H](CCC[C@H]1c3cc(OC)c(OC)cc3CCN1C)N(C)CC2` displayed a Ki in [1] of 1420 nM.

`COc1ccc(C[C@H]2c3cc(OC)c(OC)cc3CC[N+]2(C)C)cc1OC` [LAUDANOSINE METHIODIDE] had a Ki in [1] of 1600 nM.

Take `COc1ccc(CC2c3cc(OC)c(OC)cc3CCN2C)cc1OC` (configuration not stated) [LAUDANOSINE]: in data set [1], the Ki was 30000 nM. Compared with the last compound, the Ki is about 19-fold higher.

By Ki is commonly meant a dissociation constant, usually derived from enzyme kinetics or from competition with a known ligand. One may read the IC50 as the concentration that inhibits the measured activity by half. One may read the inhibition as the change of the read-out against control, counted positive when it falls. The pKa is the pH at which an ionisable group is half protonated. Higher therefore signals a weaker acid or stronger base. As a reminder, the logP is the decadic logarithm of the partition coefficient of the neutral form, usually between octanol and water.
